# hERG protect: hERG rescue from dofetilide block, primary screen, cell-based, CHO-hERG, FluxOR thallium flux, dofetilide IC70. AID 1511, 2009. activation (rescue from dofetilide block), less the hit threshold, % at 10 µM. Voltage-gated inwardly rectifying potassium channel KCNH2 (Homo sapiens), Q12809. dofetilide IC70 present. 310,000 compounds, 0.51% hits;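 active means activation above the mean of controls blocked by dofetilide plus 5 SD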;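 further: thallium influx through hERG after potassium depolarization seen as dye fluorescence rise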
# KCNK3 block: human KCNK3 channel inhibitors, primary screen, CHO cells, FluxOR thallium flux, B-score; Potassium channel subfamily K member 3 (Homo sapiens), O14649; B-score at 10 µM; FluxOR fluorescence; active compounds read low; 340,000 compounds, 0.84% hits; AID 602410, 2012;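 active means B-score under library mean minus 4 SD, starting fluorescence ratio at most library mean plus 5 SD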;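 further: more negative B-score means stronger inhibition of thallium flux through KCNK3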
# KCNQ1 act: potentiators or activators of KCNQ1 channel, primary screen, cell-based, thallium flux, high-throughput. CHO-K1 KCNQ1, thallium flux FluxOR fluorescence; active compounds read high. B-score at 10 µM. Potassium voltage-gated channel subfamily KQT member 1 (Homo sapiens), P51787. AID 2648, 2010. 310,000 compounds, 0.35% hits;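 active means fluorescence ratio B-score, a plate-corrected score, at least three library SD, with initial intensity B-score within 5 SD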
#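 Assay system: stable KCNQ1 CHO-K1 line; medium: assay buffer, equal DMSO in all wells; timing: 90 min dye loading and 20 min compound exposure, both at room temperature; technique: kinetic FluxOR thallium fluorescence, 10-s 1-Hz baseline, 110-s post-stimulus read; read-out basis: B score of baseline-normalized fluorescence ratio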
# KCNQ1 inh: inhibitors of human KCNQ1 channel, primary screen, cell-based, thallium flux, high-throughput. 310,000 compounds, 1.3% hits. B-score at 10 µM. CHO-K1 KCNQ1, FluxOR thallium flux fluorescence; active compounds read high;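 active means compounds whose thallium flux B-score, printed positive for inhibition, exceeds three library SD while starting fluorescence stays within three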;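 further: channel opened by potassium depolarization with thallium stimulus after 20 min compound exposure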
# Cl transport mod: KCC2 cotransporter modulators, thallium flux, primary screen, cell-based, HEK293 KCC2, FluoZin-2 fluorescence, MLSMR. 190,000 compounds, 2.2% hits. KCC2 cells, thallium flux FluoZin-2 fluorescence. B-score of Tl+ flux slope (higher = more flux/activation; lower = inhibition) at 10 µM. AID 1456, 2008;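 active means thallium flux slope and its plate-corrected score both differing from the plate sample mean at a set confidence after two filtering rounds, in either direction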;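 further: slope of fluorescence scaled to starting intensity during 10 to 20 s after thallium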
# KCNK9 inh: KCNK9 potassium channel inhibitors, primary screen, HEK293 cells, thallium flux; Potassium channel subfamily K member 9 (Homo sapiens), Q9NPC2; 310,000 compounds, 1.2% hits; B-score at 10 µM; FluxOR thallium flux fluorescence; active compounds read low;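 active means ratio B-score over 3 SD below the library mean, with starting fluorescence within 5 SD of its mean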;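 further: negative B-score means less thallium flux so channel inhibition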
# KCNK9 block conf: KCNK9 potassium channel inhibitors, confirmation, HEK293 cells, thallium flux, duplicate; inhibition, % at 10 µM; shares compounds with KCNK9 inh; 4,900 compounds, 43% hits; FluxOR thallium flux fluorescence;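 active means thallium signal inhibited by more than 5 SD of the compound-free buffer control wells, on both duplicate plates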;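 further: 0% = assay buffer control wells without compound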
# Kir21 sel: mouse Kir2.1 channel inhibition, confirmation, selectivity assay for KCNK9 modulator project, cell-based, HEK293, thallium flux | inhibition, % at 10 µM | 4,900 compounds, 4% hits | shares compounds with KCNK9 inh | Kir2.1 cells, FluxOR thallium flux fluorescence | AID 492993, 2010;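 active means thallium signal drop more than 5 SD beyond the mean of the no-compound control wells, seen in both duplicate plates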;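 further: signal is fluorescence rise after thallium addition divided by baseline fluorescence; plate controls were assay buffer only for no effect and full block by chlorpromazine control for full effect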
# Target sequence (P35561 whole entry, looked up): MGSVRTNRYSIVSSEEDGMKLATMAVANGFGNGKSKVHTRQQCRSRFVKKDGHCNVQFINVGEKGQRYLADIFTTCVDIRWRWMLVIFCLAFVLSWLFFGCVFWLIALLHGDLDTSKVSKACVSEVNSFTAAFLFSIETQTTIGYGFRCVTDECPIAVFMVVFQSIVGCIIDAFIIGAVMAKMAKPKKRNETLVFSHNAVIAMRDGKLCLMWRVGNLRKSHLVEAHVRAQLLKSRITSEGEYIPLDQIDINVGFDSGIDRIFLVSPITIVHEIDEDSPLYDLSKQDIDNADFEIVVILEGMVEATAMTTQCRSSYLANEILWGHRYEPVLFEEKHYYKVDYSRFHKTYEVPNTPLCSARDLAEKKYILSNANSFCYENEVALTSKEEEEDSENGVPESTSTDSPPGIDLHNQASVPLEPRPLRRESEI
# HEK293 Tl ctr: thallium flux in non-induced HEK293 cells, confirmation, counter-screen for KCNK9 inhibitor project, cell-based, second counter screen, non-induced KCNK9-HEK293 | shares compounds with KCNK9 inh | FluxOR thallium flux | inhibition, % at 10 µM | 4,900 compounds, 40% hits;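 active means thallium signal drop beyond 5 SD of the untreated control mean, on both duplicate plates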;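 further: plate controls were buffer only IC0 wells for no effect and SID17386958 at its maximal inhibitory level for full effect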
# KCNK3 inh conf: retest of human KCNK3 channel inhibitors, confirmation, CHO cells, FluxOR thallium flux, triplicate. shares compounds with KCNK3 block. ratio percent of control, % at 10 µM. AID 651638, 2012. 2,400 compounds, 99% hits. FluxOR fluorescence; 0% buffer, 100% carvedilol maximal block;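 active means ratio percent of control, averaged over triplicates, above buffer control mean plus 5 SD, cut at about 64% in these data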;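 further: ratio is the fluorescence rise from min to max over baseline after thallium stimulus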
# KCNK3 uninduced: thallium flux inhibition in non-induced cells, primary screen, counter-screen for KCNK3 inhibitor project, cell-based, non-induced KCNK3 line, FluxOR thallium, triplicate; thallium flux ratio (lower = more inhibition) at 10 µM; shares compounds with KCNK3 block; 2,400 compounds, 40% hits; non-induced KCNK3 parental cells; active compounds read low;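 active means thallium flux ratio, averaged over three wells, more than 5 SD below the buffer control mean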;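 further: host cells are CHO cells without KCNK3 induction; ratio is peak minus trough fluorescence over baseline then normalized to buffer controls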
# * = called active by the depositor; i = inactive; x = no result given. A selection: hits, their analogues and other compounds. The true share with any hit is near 4.1%.
SMILES,hERG protect,KCNK3 block,KCNQ1 act,KCNQ1 inh,Cl transport mod,KCNK9 inh,KCNK9 block conf,Kir21 sel,HEK293 Tl ctr,KCNK3 inh conf,KCNK3 uninduced
Cc1cc(C(=O)N2CCCC(C(=O)c3ccc4ccccc4c3)C2)nn1C (stereo not drawn),-6,i,i,i,x,i,i,i,i,x,x
Cc1ccc(NC(=O)c2sc3ccccc3c2Cl)nc1,-6,i,i,i,-0.1,-15*,56%*,i,30%*,87*,i
Cc1cccc(C)c1NC(=O)c1sccc1SCc1cccc(C(F)(F)F)c1,-9,-9.4*,i,i,-0.47,-14*,56%*,49%*,45%*,101*,0.16*
O=S(=O)(c1ccc(Br)s1)N1CCC(Cc2ccccc2)CC1,-19,-9.1*,i,i,0.15,i,i,i,i,100*,i
CCOC(=O)c1cnc2ccc(OC)cc2c1NCc1ccccc1,-20,i,i,i,-0.71,i,i,i,i,x,x
CC(=O)c1c(C)[nH]c(C(=O)CN2CCN(S(=O)(=O)c3ccccc3[N+](=O)[O-])CC2)c1C,x,i,x,x,x,x,x,x,x,x,x
COCC(C)n1c(SCc2ccc(C(=O)OC)cc2)nc2ccccc2c1=O (stereo not drawn),-9,-12*,i,i,x,-16*,62%*,i,38%*,125*,0.14*
Cc1ccc2c(CN3CCN(Cc4ccccc4)CC3)cc(=O)oc2c1C,-7,i,i,i,x,i,i,i,i,x,x
C=CCOc1c(CCC)cc(CCC)cc1C(N)=O,-13,-9.8*,i,i,-1.7,-9.4*,60%*,i,32%*,119*,0.15*
O=C(NCc1ccc2c(c1)OCO2)c1ccc(-c2ccc(Cl)cc2)o1,-6,-8.9*,i,i,-0.25,-8.6*,27%*,i,26%*,140*,0.12*
CCN1C(=O)/C(=C\c2ccncc2)SC1=Nc1ccc(C)c(C)c1,-11,i,i,i,-0.5,i,i,i,i,x,x
CCCCCCCCCC[n+]1cccc2c3ccccc3ccc21,-19,i,i,i,-1.9,-15*,73%*,i,36%*,72*,i
CCOC(=O)C1=C(C)N=c2s/c(=C\c3ccc(OCC(=O)O)cc3)c(=O)n2C1c1ccc(OC(C)C)cc1 (stereo not drawn),-24,i,i,i,-1,i,i,i,i,x,x
CC(C)(C)n1nnnc1C(c1cccs1)N(Cc1ccccc1)Cc1cccnc1 (stereo not drawn),-11,i,i,i,-0.44,-13*,66%*,i,54%*,118*,i
CC1Cc2ccccc2N1C(=O)CSc1nncs1 (stereo not drawn),x,i,x,x,x,x,x,x,x,x,x
Cc1cccc(NC(=S)NNc2cccc(Cl)c2)c1,-14,i,i,i,x,i,x,x,x,x,x
O=C(Nc1cccc(-c2cn3c(n2)SCC3)c1)c1ccc(Br)o1,-16,i,i,i,-1.5,-10*,37%*,i,i,109*,i
COc1ccc(C2=CN3CCCCC3CC2=O)cc1OC (stereo not drawn),x,i,x,x,x,x,x,x,x,x,x
O=c1/c(=C\c2ccc(O)cc2)sc2n1C(c1ccccc1)C(c1ccccc1)=NN=2 (stereo not drawn),-20,i,i,i,-0.24,-13*,56%*,i,52%*,132*,0.15*
O=C(O)c1cc(NN=Nc2ccc(Br)cc2)cc([N+](=O)[O-])c1,-11,i,i,i,-1.4,i,i,i,i,x,x
O=C(NNC(=O)c1ccc(Cn2cccn2)o1)NC12CC3CC(CC(C3)C1)C2,-7,i,i,i,x,i,x,x,x,x,x
COc1cccc(OCCOc2ccc(/C=C3\C(=N)N4N=C(S(C)(=O)=O)SC4=NC3=O)cc2OC)c1,-12,i,i,i,x,i,x,x,x,x,x
Fc1ccc(C(c2nnnn2CCc2ccccc2)N2CCCc3ccccc32)cc1 (stereo not drawn),-5,-9.1*,i,i,-3.7,-8.3*,34%*,i,36%*,93*,0.14*
O=C(Nc1ccc(Br)cc1)/C(=C/c1cccc([N+](=O)[O-])c1)NC(=O)C1CCCCC1,-2,-9.4*,i,i,x,-9.7*,50%*,i,34%*,107*,0.15*
CCC(=O)Nc1cccc(C(=O)/C=C/c2cc(Br)ccc2OC)c1,-10,-9.3*,i,i,-0.56,-10*,38%*,i,30%*,138*,i
O=C(CCN1CCN(S(=O)(=O)c2cccc([N+](=O)[O-])c2)CC1)Nc1ccccc1F,-7,i,i,i,x,i,x,x,x,x,x
C=CCOC(=O)C1=C(C)NC(SCC)=C(C#N)C1c1ccc(Cl)cc1 (stereo not drawn),-3,-8.8*,i,9*,-1.2,-8.4*,i,i,40%*,116*,i
